The test system of test [1] is MCF7. As to the kind of experiment: Cytotoxicity against human MCF7 cells assessed as reduction in cell number after 48 hrs by MTT assay. Type of test: functional, cell-based. As to conditions: for IC50: MCF7, 48 h. In a few lines: (§1)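 Cells seeded at 10×10^3 (MCF7) or 15×10^3 (HUVEC, primary from umbilical cords, passages 2-3) per well, exposed to agents at different concentrations up to 10 µM for 48 h. MTT added at 1/10 medium volume, 2 h at 37°C, formazan dissolved in acidified isopropanol, absorbance read at 490 nm. Confirmed by haemocytometer counts. IC50 and maximal percent decrease interpolated from graphs. Mean ± S.E.M. versus untreated cells.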
(Formazan colour is commonly taken as a measure of viable cells.)

The subject of test [2] is MCF7. Put plainly: Cytotoxicity against human MCF7 cells assessed as reduction in cell number at 10 uM after 48 hrs by MTT assay. The class given is functional. In a few lines: as §1
In test [3] the test system is MCF7. Put plainly: Induction of ROS production in human MCF7 cells after 4 to 6 hrs by carboxy-H2DCFDA dye based fluorescence assay. Type of test: functional, cell-based. In a few lines: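 MCF7 cells seeded at 15×10^3/well, exposed to agents 24 h later for 4 h. After PBS washes, cells loaded with 50 µM carboxy-H2DCFDA for 15 min in the dark. Fluorescence read at excitation 492–495 nm and emission 517–527 nm.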

For test [4], the system named is MCF7. Put plainly: Induction of apoptosis in human MCF7 cells at 10 uM after 48 hrs by Annexin V-FITC/PI staining based flow cytometry. Type of test: functional, cell-based. A general note: Flow cytometry measures light scatter and fluorescence of single cells or particles in a stream.
Test [5] deals with MCF7. As to the kind of experiment: Induction of necrosis in human MCF7 cells at 10 uM after 48 hrs by Annexin V-FITC/PI staining based flow cytometry. Type of test: functional, cell-based.
In test [6] the test system is MCF7. As to the kind of experiment: Decrease in pleiotrophin secretion in conditioned media of human MCF7 cells at 10 uM after 24 hrs by Western blot analysis. Type of test: functional, cell-based. In a few lines:
(§2)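 MCF7 cells treated with 10 µM agent for 24 h. PTN in the whole conditioned medium was captured on heparin-Sepharose for 16 h at 4°C and eluted in reducing Laemmli buffer. Lysates were run in parallel. Blots were probed with mouse anti-PTN (1:1,000), normalised to β-actin, and quantified by densitometry as percent of untreated (n=3).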
In general terms: A western blot detects proteins with antibodies after separation by electrophoresis.

The subject of test [7] is MCF7. Put plainly: Decrease in pleiotrophin protein expression in human MCF7 cell lysate at 10 uM after 24 hrs by Western blot analysis. Type of test: functional, cell-based. In a few lines:
as §2

The test system of test [8] is HUVEC. As to the kind of experiment: Cytotoxicity against HUVEC assessed as reduction in cell number after 48 hrs by MTT assay. Type of test: functional, cell-based. As to conditions: Homo sapiens. In a few lines:
as §1

Test [9] deals with HUVEC. Put plainly: Cytotoxicity against HUVEC assessed as reduction in cell number at 10 uM after 48 hrs by MTT assay. Type of test: functional, Homo sapiens. In a few lines:
as §1

Another test deals with Chorioallantoic membrane. Put plainly: In vivo antiangiogenic activity in Leghorn chicken embryo chorioallantoic membrane assessed as decrease in total vessel length at 10 nmol/egg after 48 hrs relative to control. The arrangement: scale not given: the % may be the effect or the level left. The class given is functional, Gallus gallus. In a few lines: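 Windows opened in fertilized Leghorn eggs on day 4. On day 9, agent in 20 µl PBS applied to 1 cm² of CAM inside a plastic ring. After 48 h at 37°C, CAMs fixed in situ, excised and air-dried. Total vessel length measured by image analysis as percent change versus control. At least three experiments, 10–20 eggs per point.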

The subject of test [10] is MCF7. As to the kind of experiment: Cytotoxicity against human MCF7 cells assessed as reduction in cell number at 10 uM cotreated with spermidine after 48 hrs by MTT assay. The class given is functional, cell-based. In a few lines:
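MCF7 cells given the conjugate, the unconjugated artemisinin derivative, spermidine, or the derivative plus spermidine, each at 10 µM, for 48 h. Cell number measured by MTT at 490 nm after formazan solubilisation in acidified isopropanol. Reported as mean ± S.E.M. relative to untreated cells.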

The structures appear in SMILES notation. Active and inactive are the calls of the source. No cut-off for these calls is given here.

By IC50 is commonly meant the point on the concentration scale where inhibition reaches its midpoint.

Regarding `C[C@@H]1CC[C@H]2[C@@H](C)C(=O)N(CCOCCOC(=O)NCCCCNC(=O)OCCOCCN3C(=O)[C@H](C)[C@@H]4CC[C@@H](C)[C@@H]5CC[C@@]6(C)OO[C@]54[C@H]3O6)[C@@H]3O[C@@]4(C)CC[C@@H]1[C@@]23OO4`, the Activity entry in the test with MCF7 [1] is “Dose-dependent effect”. Also, the IC50 with MCF7 [1] is 999 nM; with HUVEC [8], 2300 nM. The Efficacy with MCF7 [2] came out at 52%; in the test on HUVEC [9] it was 23%. Also, the result with MCF7 [3], with MCF7 [6] and in the test with MCF7 [7] was Active. Besides, the outcome in the test on MCF7 [4] and in the test with MCF7 [5] was inactive.
Consider `COC(=O)N(CCCCN(CCCNC(=O)OCCC[C@H]1O[C@@H]2O[C@@]3(C)CC[C@H]4[C@H](C)CC[C@@H]([C@H]1C)[C@@]24OO3)C(=O)OC)CCCNC(=O)OCCC[C@H]1O[C@@H]2O[C@@]3(C)CC[C@H]4[C@H](C)CC[C@@H]([C@H]1C)[C@@]24OO3`, for which the Activity with Chorioallantoic membrane was 22%; with MCF7 [1] it was “Dose-dependent effect”. Also, the IC50 is 1000 nM in the test with MCF7 [1] and 7500 nM in the test with HUVEC [8]. For the same compound, the Efficacy in the test on MCF7 [2] was 70%; in the test on HUVEC [9] it was 27%. The result with MCF7 [3], with MCF7 [6] and in the test with MCF7 [7] was Active. Also, the outcome in the test on MCF7 [4] and in the test with MCF7 [5] was inactive.
On to `COC(=O)N(CCCCNC(=O)OCCOCCO[C@H]1O[C@@H]2O[C@@]3(C)CC[C@H]4[C@H](C)CC[C@@H]([C@H]1C)[C@@]24OO3)CCCNC(=O)OCCOCCO[C@H]1O[C@@H]2O[C@@]3(C)CC[C@H]4[C@H](C)CC[C@@H]([C@H]1C)[C@@]24OO3`, for which the Efficacy in the test on MCF7 [2] is 11.2%.
Take `COC(=O)N(CCCCNC(=O)OCCOCCN1C(=O)[C@H](C)[C@@H]2CC[C@@H](C)[C@@H]3CC[C@@]4(C)OO[C@]32[C@H]1O4)CCCNC(=O)OCCOCCN1C(=O)[C@H](C)[C@@H]2CC[C@@H](C)[C@@H]3CC[C@@]4(C)OO[C@]32[C@H]1O4`: in the test with MCF7 [1], the Activity result is “Dose-dependent effect” and the IC50 stood at 999 nM. In the test on MCF7 [2], the Efficacy amounted to 39%.
In the case of `C[C@H]1[C@@H](OCCOCCOC(=O)NCCCCNC(=O)OCCOCCO[C@H]2O[C@@H]3O[C@@]4(C)CC[C@H]5[C@H](C)CC[C@@H]([C@H]2C)[C@@]35OO4)O[C@@H]2O[C@@]3(C)CC[C@H]4[C@H](C)CC[C@@H]1[C@@]24OO3`, in the test on MCF7 [1], the Activity result is “Dose-dependent effect” and the IC50 came to 1000 nM. For the same compound, the Efficacy in the test with MCF7 [2] was 50%.
For the compound `C[C@H]1[C@@H](O)O[C@@H]2O[C@@]3(C)CC[C@H]4[C@H](C)CC[C@@H]1[C@@]24OO3` [ARTENIMOL], in the test with Chorioallantoic membrane, the Activity came to 2.8%. The concentration for half-maximal inhibition (IC50) in the test on HUVEC [8] came out at 1400 nM. The Efficacy in the test with HUVEC [9] turned out to be 28%.
With `C[C@H]1[C@@H](CCCOC(=O)NCCCCNC(=O)OCCC[C@H]2O[C@@H]3O[C@@]4(C)CC[C@H]5[C@H](C)CC[C@@H]([C@H]2C)[C@@]35OO4)O[C@@H]2O[C@@]3(C)CC[C@H]4[C@H](C)CC[C@@H]1[C@@]24OO3`, the Activity with Chorioallantoic membrane was 14.3%; in the test with MCF7 [1] it was “Dose-dependent effect”. For the same compound, the concentration for half-maximal inhibition (IC50) in the test with MCF7 [1] came out at 1000 nM; in the test with HUVEC [8] it was 3600 nM. Moreover, the Efficacy was 61% in the test with MCF7 [2] and 27% in the test on HUVEC [9]. The result in the test with MCF7 [3], with MCF7 [6] and with MCF7 [7] was Active. Further, the result in the test with MCF7 [4] and with MCF7 [5] was inactive.
Regarding `COC(=O)N(CCCCNC(=O)OCCC[C@H]1O[C@@H]2O[C@@]3(C)CC[C@H]4[C@H](C)CC[C@@H]([C@H]1C)[C@@]24OO3)CCCNC(=O)OCCC[C@H]1O[C@@H]2O[C@@]3(C)CC[C@H]4[C@H](C)CC[C@@H]([C@H]1C)[C@@]24OO3`, the figures for the Activity in the test on Chorioallantoic membrane and in the test with MCF7 [1] were 12% and “Dose-dependent effect”, respectively. Besides, the IC50 is 1000 nM in the test with MCF7 [1] and 1200 nM in the test on HUVEC [8]. The Efficacy with MCF7 [2] is 76%; in the test with HUVEC [9], 35%. Further, the result in the test on MCF7 [3], in the test on MCF7 [4] and in the test with MCF7 [5] was inactive. The outcome with MCF7 [6] and in the test on MCF7 [7] was Active.
With `COC(=O)N(CCCCN(CCCNC(=O)OCCOCCN1C(=O)[C@H](C)[C@@H]2CC[C@@H](C)[C@@H]3CC[C@@]4(C)OO[C@]32[C@H]1O4)C(=O)OC)CCCNC(=O)OCCOCCN1C(=O)[C@H](C)[C@@H]2CC[C@@H](C)[C@@H]3CC[C@@]4(C)OO[C@]32[C@H]1O4`, in the test with MCF7 [1], the Activity entry was “Dose-dependent effect” and the IC50 came out at 1000 nM. For the same compound, the Efficacy with MCF7 [2] is 48%.
Regarding `C[C@H]1[C@@H](CCCO)O[C@@H]2O[C@]3(C)CC[C@H]4[C@H](C)CC[C@@H]1[C@@]24OO3`, in the test with MCF7 [10], the result was inactive.
With `COC(=O)N(CCCCN(CCCNC(=O)OCCOCCO[C@H]1O[C@@H]2O[C@@]3(C)CC[C@H]4[C@H](C)CC[C@@H]([C@H]1C)[C@@]24OO3)C(=O)OC)CCCNC(=O)OCCOCCO[C@H]1O[C@@H]2O[C@@]3(C)CC[C@H]4[C@H](C)CC[C@@H]([C@H]1C)[C@@]24OO3`, in the test with MCF7 [1], the Activity result was “Dose-dependent effect” and the IC50 amounted to 1000 nM. For the same compound, the Efficacy with MCF7 [2] came to 64%.
As to `C[C@@H]1CC[C@H]2[C@@H](C)C(=O)O[C@@H]3O[C@@]4(C)CC[C@@H]1[C@]32OO4` [ARTEMISININ], the figures for the Activity in the test with Chorioallantoic membrane and in the test on MCF7 [1] were 6.3% and “Dose-dependent effect”, respectively. In addition, the Efficacy is listed as 14% with MCF7 [2] and 22% in the test with HUVEC [9]. The result in the test on MCF7 [3], in the test on MCF7 [6] and in the test with MCF7 [7] was Active. Further, the result in the test on MCF7 [4] and in the test on MCF7 [5] was inactive. The IC50 in the test on HUVEC [8] was determined as 1100 nM.

Values taken from ChEMBL document CHEMBL4052646, “Synthesis of nοvel artemisinin dimers with polyamine linkers and evaluation of their potential as anticancer agents” (Bioorg Med Chem, 2017).
